Data from ChEMBL document CHEMBL4732158, “Bicyclic Ligand-Biased Agonists of S1P: Exploring Side Chain Modifications to Modulate the PK, PD, and Safety Profiles” (J Med Chem, 2021).
Each block holds one compound with its values, some of them ahead of it. Active and inactive are the calls of the source. No cut-off for these calls is given here.

Experiments:
Rattus norvegicus [1] = experiment: Reduction in circulating lymphocytes count in Lewis rat at 0.3 mg/kg, po measured at 4 hrs by hematology analyzer based analysis; type: functional; design: scale not given: the % may be the effect or the level left
[2] = Reduction in circulating lymphocytes count in Lewis rat at 0.3 mg/kg, po measured at 24 hrs by hematology analyzer based analysis; type: ADME, organism-based; design: scale not given: the % may be the effect or the level left; settings: in vivo
Rattus norvegicus [3] = experiment: Antiinflammatory activity in complete freund's adjuvant-induced Lewis rat model of arthritis assessed as increase in paw volume at 1 mg/kg, po administered via gavage once daily by plethysmometric method; type: functional, organism-based
Rattus norvegicus [4] = experiment: Antiinflammatory activity in complete freund's adjuvant-induced Lewis rat model of arthritis assessed as reduction in paw edema administered via oral gavage once daily by plethysmometric method; type: functional, organism-based
Rattus norvegicus [5] = experiment: Antiinflammatory activity in complete freund's adjuvant-induced Lewis rat model of arthritis assessed as reduction in paw edema at 0.3 mg/kg, po administered via gavage once daily and measured at day 13 to 20 by plethysmometric method; type: functional, organism-based; settings: time 13-20 day
[6] = Half life in Lewis rat at 1 mg/kg, po measured at 4 to 72 hrs; type: ADME, organism-based; settings: in vivo, time 4-72 hrs
In short: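 Half-life estimated from oral-dosing blood PK profiles in Lewis rats sampled at four time points: 4, 24, 48 and 72 h.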

[7] = AUC ratio in orally dosed cynomolgus monkey blood assessed as phosphate metabolite to parent compound; type: ADME, organism-based, Macaca fascicularis; settings: in vivo, po
In short: (§1)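 Phosphate-to-parent ratio computed as blood AUC ratio after oral dosing in rats, dogs and monkeys.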

[8] = Drug concentration in Lewis rat blood assessed as concentration of parent compound at 1 mg/kg, po measured at 4 hrs by LC-MS/MS analysis; type: ADME, organism-based; settings: Lewis, blood, read-out: Ct
In short: (§2)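 Lewis rats (n = 2−4) dosed orally at 0.5, 1, 2 or 5 mg/kg; blood parent and phosphate metabolite concentrations and lymphocyte counts taken 4 and 24 h post-dose; phosphate-to-parent ratio from 24 h levels; significance versus vehicle by ANOVA with Dunnett's test.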

[9] = Cardiotoxicity in human iPSC derived cardiomyocytes assessed as change in heart rate at 1 nM measured over 2 hrs by multi-electrode array relative to control; type: toxicity, cell-based; settings: stem cell-derived cardiomyocyte, 0.001 µM
In short: (§3)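 Phosphate metabolite of each compound prepared and tested on cultured human induced pluripotent stem cell-derived cardiomyocytes at 1 and 10 nM; beat rate change averaged over three or more replicates per concentration unless noted (some n = 2).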

[10] = AUC ratio in orally dosed human blood assessed as phosphate metabolite to parent compound; type: ADME, organism-based; settings: po
[11] = Drug metabolism in Lewis rat blood assessed as concentration of parent compound at 1 mg/kg, po measured at 24 hrs by LC-MS/MS analysis; type: ADME, organism-based; settings: Lewis, blood, read-out: Ct; in short: as §2
[12] = AUC ratio in orally dosed Beagle dog blood assessed as phosphate metabolite to parent compound; type: ADME, organism-based, Canis lupus familiaris; settings: in vivo, po; in short: as §1
[13] = AUC ratio in orally dosed Sprague-Dawley rat blood assessed as phosphate metabolite to parent compound; type: ADME, organism-based; settings: in vivo, po; in short: as §1
[14] = Reduction in circulating lymphocytes count in Lewis rat at 1 mg/kg, po measured at 24 hrs by hematology analyzer based analysis; type: organism-based; design: scale not given: the % may be the effect or the level left; settings: in vivo; in short: as §2
[15] = Drug metabolism in Lewis rat blood assessed as phosphate ester metabolite to parent ratio at 1 mg/kg, po measured at 24 hrs by LC-MS/MS analysis; settings: in vivo
Rattus norvegicus [16] = experiment: Reduction in circulating lymphocytes count in Lewis rat at 1 mg/kg, po measured at 4 hrs by hematology analyzer based analysis; type: functional; design: scale not given: the % may be the effect or the level left; in short: as §2
[17] = Pulmonary toxicity in Lewis rat assessed as fold elevation of BAL protein content at 1 mg/kg, po by chemistry analyzer based analysis relative to control; type: organism-based; settings: in vivo
In short: (§4)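 Lewis rats dosed orally; bronchoalveolar lavage protein measured at study end, expressed as fold over vehicle control.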

[18] = Cardiotoxicity in human iPSC derived cardiomyocytes assessed as change in heart rate at 10 nM measured over 2 hrs by multi-electrode array relative to control; type: toxicity, cell-based; settings: stem cell-derived cardiomyocyte, 0.01 µM; in short: as §3
[19] = Reduction in circulating lymphocytes count in Lewis rat at 5 mg/kg, po measured at 24 hrs by hematology analyzer based analysis; type: ADME, organism-based; design: scale not given: the % may be the effect or the level left; settings: in vivo
In short: (§5)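 Lewis rats (n = 2−4) dosed orally; whole-blood lymphocyte counts taken 4 h and 24 h after dosing and reduction expressed versus vehicle-treated rats. Significance by ANOVA with Dunnett's test (p < 0.05 vs vehicle). Blood levels of parent and phosphate metabolite measured at the same time points in this PK/PD screen.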

[20] = Pulmonary toxicity in Lewis rat assessed as fold elevation of BAL protein content at 5 mg/kg, po by chemistry analyzer based analysis relative to control; type: organism-based; settings: in vivo; in short: as §4
Rattus norvegicus [21] = experiment: Reduction in circulating lymphocytes count in Lewis rat at 5 mg/kg, po measured at 4 hrs by hematology analyzer based analysis; type: functional; design: scale not given: the % may be the effect or the level left; in short: as §5
[22] = Drug concentration in Lewis rat blood assessed as concentration of parent compound at 5 mg/kg, po measured at 4 hrs by LC-MS/MS analysis; type: ADME, organism-based; settings: read-out: Ct; in short: as §2
[23] = Drug concentration in Lewis rat blood assessed as concentration of parent compound at 5 mg/kg, po measured at 24 hrs by LC-MS/MS analysis; type: ADME, organism-based; settings: Lewis, blood, read-out: Ct; in short: as §2
[24] = Ratio of drug metabolism in Lewis rat blood assessed as phosphate ester metabolite to parent drug at 5 mg/kg, po measured at 24 hrs by LC-MS/MS analysis; type: ADME, organism-based; settings: in vivo; in short: as §2

Activity [2]: 22%
SMILES: C/C=C\CCC[C@@H]1CCc2cc([C@H]3CC[C@](N)(CO)C3)ccc2C1
Activity (Rattus norvegicus [1]): 0%

SMILES: COCCCCCC1CCc2cc([C@H]3CC[C@](N)(CO)C3)ccc2C1 (single isomer, unassigned; 24)
Activity (Rattus norvegicus [3]): inactive | Activity (Rattus norvegicus [4]): Dose-dependent effect | Activity (Rattus norvegicus [5]): inactive

half-life [6]: > 100 h | Ratio AUC [7]: 0.3 | concentration at 4 h [8]: 0.036 µM | Ratio AUC [10]: 0.1 | concentration at 24 h [11]: 0.051 µM | Ratio AUC [12]: 2.4 | Ratio AUC [13]: 2.5 | Activity [14]: 76% | Ratio [15]: 1.2
SMILES: CCCCCC[C@@H]1CCc2cc([C@H]3CC[C@](N)(CO)C3)ccc2C1 [BMS-986104]
Activity [9]: -2% | Activity (Rattus norvegicus [16]): 23% | fold change (FC) [17]: 1.1 | Activity [18]: -33%

Activity [19]: 75% | concentration at 4 h [22]: 0.109 µM | concentration at 24 h [23]: 0.01 µM | Ratio [24]: 2.3
SMILES: CCCC[S+]([O-])C[C@@H]1CCc2cc([C@H]3CC[C@](N)(CO)C3)ccc2C1 (some centres undefined)
fold change (FC) [20]: 1.5 | Activity (Rattus norvegicus [21]): 0%
